Measurements taken from ChEMBL document CHEMBL3045650, “Design, synthesis, and 3D-QSAR analysis of novel 1,3,4-oxadiazol-2(3H)-ones as protoporphyrinogen oxidase inhibitors” (J Agric Food Chem, 2010).

Experiments:
Cyperus iria [1] = test: Post-emergence herbicidal activity against Cyperus iria assessed as growth inhibition at emulsified concentrate of 75 g/ai ha after 15 days by greenhouse test; type: functional
Eclipta prostrata [2] = test: Post-emergence herbicidal activity against Eclipta prostrata assessed as growth inhibition at emulsified concentrate of 75 g/ai ha after 15 days by greenhouse test; type: functional
In short: (§1)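 Compounds were made up as 100 g/L emulsifiable concentrates in DMF with Tween-80, then diluted in water. About 20 seeds were sown 1-3 cm deep in pots and grown in a greenhouse at 15-30 °C and 50% relative humidity. Sprays were applied postemergence at the two-leaf stage. Untreated and DMF + Tween-80 solvent controls were included. Injury was scored visually 15 days after treatment, with three replicates per treatment.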

Brassica juncea [3] = test: Post-emergence herbicidal activity against Brassica juncea assessed as growth inhibition at emulsified concentrate of 37.5 g/ai ha after 15 days by greenhouse test; type: functional; in short: as §1
Amaranthus retroflexus [4] = test: Post-emergence herbicidal activity against Amaranthus retroflexus assessed as growth inhibition at emulsified concentrate of 150 g/ai ha after 15 days by greenhouse test; type: functional
In short: (§2)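 About 20 seeds sown 1–3 cm deep, grown at 15–30 °C and 50% RH. Dicot seedlings sprayed postemergence at the two-leaf stage with a 100 g/L emulsifiable concentrate (DMF/Tween-80) diluted in water, 150 g ai/ha. Untreated and solvent controls included. Visual rating at 15 days, three replicates.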

Cyperus iria [5] = test: Post-emergence herbicidal activity against Cyperus iria assessed as growth inhibition at emulsified concentrate of 150 g/ai ha after 15 days by greenhouse test; type: functional
Polygonum humifusum [6] = test: Post-emergence herbicidal activity against Polygonum humifusum assessed as growth inhibition at emulsified concentrate of 75 g/ai ha after 15 days by greenhouse test; type: functional
Rumex acetosa [7] = test: Post-emergence herbicidal activity against Rumex acetosa assessed as growth inhibition at emulsified concentrate of 75 g/ai ha after 15 days by greenhouse test; type: functional
Rumex acetosa [8] = test: Post-emergence herbicidal activity against Rumex acetosa assessed as growth inhibition at emulsified concentrate of 37.5 g/ai ha after 15 days by greenhouse test; type: functional
Abutilon theophrasti [9] = test: Post-emergence herbicidal activity against Abutilon theophrasti (velvetleaf) assessed as growth inhibition at emulsified concentrate of 37.5 g/ai ha after 15 days by greenhouse test; type: functional
Rumex acetosa [10] = test: Post-emergence herbicidal activity against Rumex acetosa assessed as growth inhibition at emulsified concentrate of 150 g/ai ha after 15 days by greenhouse test; type: functional
Poa annua = test: Post-emergence herbicidal activity against Poa annua assessed as growth inhibition at emulsified concentrate of 150 g/ai ha after 15 days by greenhouse test; type: functional
In short: (§3)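 About 20 seeds sown 1–3 cm deep, grown at 15–30 °C and 50% RH. Monocot seedlings sprayed postemergence at the one-leaf stage with a 100 g/L emulsifiable concentrate (DMF/Tween-80) diluted in water, 150 g ai/ha. Untreated and solvent controls included. Visual rating at 15 days, three replicates.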

Eclipta prostrata [11] = test: Post-emergence herbicidal activity against Eclipta prostrata assessed as growth inhibition at emulsified concentrate of 37.5 g/ai ha after 15 days by greenhouse test; type: functional; in short: as §1
Digitaria sanguinalis = test: Post-emergence herbicidal activity against Digitaria sanguinalis (hairy crabgrass) assessed as growth inhibition at emulsified concentrate of 150 g/ai ha after 15 days by greenhouse test; type: functional; in short: as §3
Amaranthus retroflexus [12] = test: Post-emergence herbicidal activity against Amaranthus retroflexus assessed as growth inhibition at emulsified concentrate of 37.5 g/ai ha after 15 days by greenhouse test; type: functional; in short: as §1
Cyperus iria [13] = test: Post-emergence herbicidal activity against Cyperus iria assessed as growth inhibition at emulsified concentrate of 37.5 g/ai ha after 15 days by greenhouse test; type: functional
Polygonum humifusum [14] = test: Post-emergence herbicidal activity against Polygonum humifusum assessed as growth inhibition at emulsified concentrate of 37.5 g/ai ha after 15 days by greenhouse test; type: functional
Echinochloa crus-galli = test: Post-emergence herbicidal activity against Echinochloa crus-galli (barnyard grass) assessed as growth inhibition at emulsified concentrate of 150 g/ai ha after 15 days by greenhouse test; type: functional; in short: as §3
Eclipta prostrata [15] = test: Post-emergence herbicidal activity against Eclipta prostrata assessed as growth inhibition at emulsified concentrate of 150 g/ai ha after 15 days by greenhouse test; type: functional; in short: as §2
Brassica juncea [16] = test: Post-emergence herbicidal activity against Brassica juncea assessed as growth inhibition at emulsified concentrate of 150 g/ai ha after 15 days by greenhouse test; type: functional; in short: as §2
Abutilon theophrasti [17] = test: Post-emergence herbicidal activity against Abutilon theophrasti (velvetleaf) assessed as growth inhibition at emulsified concentrate of 150 g/ai ha after 15 days by greenhouse test; type: functional
[18] = biological target: T1, Protoporphyrinogen oxidase (Homo sapiens, UniProt P50336); test: Inhibition of Homo sapiens (human) recombinant protoporphyrinogen oxidase expressed in Escherichia coli JM109 assessed as oxidation of protoporphyrinogen IX substrate by fluorescence assay
T1 sequence (P50336 whole entry): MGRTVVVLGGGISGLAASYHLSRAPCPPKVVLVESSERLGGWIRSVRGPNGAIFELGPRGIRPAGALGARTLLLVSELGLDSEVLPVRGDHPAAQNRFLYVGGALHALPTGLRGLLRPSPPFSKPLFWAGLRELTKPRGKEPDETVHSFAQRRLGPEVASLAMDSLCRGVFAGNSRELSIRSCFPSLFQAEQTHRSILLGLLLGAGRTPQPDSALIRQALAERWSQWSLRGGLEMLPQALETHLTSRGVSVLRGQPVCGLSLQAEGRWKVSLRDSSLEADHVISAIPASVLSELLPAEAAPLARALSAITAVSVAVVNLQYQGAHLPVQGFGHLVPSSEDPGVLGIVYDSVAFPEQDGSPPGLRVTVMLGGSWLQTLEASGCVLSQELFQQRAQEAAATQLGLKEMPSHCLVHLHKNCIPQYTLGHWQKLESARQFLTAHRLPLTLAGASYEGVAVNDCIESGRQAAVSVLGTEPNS

Abutilon theophrasti [19] = test: Post-emergence herbicidal activity against Abutilon theophrasti (velvetleaf) assessed as growth inhibition at emulsified concentrate of 75 g/ai ha after 15 days by greenhouse test; type: functional
Brassica juncea [20] = test: Post-emergence herbicidal activity against Brassica juncea assessed as growth inhibition at emulsified concentrate of 75 g/ai ha after 15 days by greenhouse test; type: functional; in short: as §1
Polygonum humifusum [21] = test: Post-emergence herbicidal activity against Polygonum humifusum assessed as growth inhibition at emulsified concentrate of 150 g/ai ha after 15 days by greenhouse test; type: functional
Amaranthus retroflexus [22] = test: Post-emergence herbicidal activity against Amaranthus retroflexus assessed as growth inhibition at emulsified concentrate of 75 g/ai ha after 15 days by greenhouse test; type: functional; in short: as §1

`CCOC(=O)C(C)Sc1nc2cc(-n3nc(C(C)(C)C)oc3=O)c(F)cc2s1` (stereo not given) was tested, and the “inhibition (INH)” value (Cyperus iria [1]) was 90%, the “inhibition (INH)” value (Eclipta prostrata [2]) was 85% and the “inhibition (INH)” value (Brassica juncea [3]) was 70%. For the same compound, the “inhibition (INH)” value (Amaranthus retroflexus [4]) was 90%, the “inhibition (INH)” value (Cyperus iria [5]) was 100% and the “inhibition (INH)” value (Polygonum humifusum [6]) was 70%. For the same compound, the “inhibition (INH)” value (Rumex acetosa [7]) was 95%, the “inhibition (INH)” value (Rumex acetosa [8]) was 95% and the “inhibition (INH)” value (Abutilon theophrasti [9]) was 80%. The “inhibition (INH)” value (Rumex acetosa [10]) was 100%, the inhibition (INH) (Poa annua) was 0% and the “inhibition (INH)” value (Eclipta prostrata [11]) was 80%. The “inhibition (INH)” value (Digitaria sanguinalis) was 50%, the “inhibition (INH)” value (Amaranthus retroflexus [12]) was 60% and the “inhibition (INH)” value (Cyperus iria [13]) was 90%. The “inhibition (INH)” value (Polygonum humifusum [14]) was 60%, the “inhibition (INH)” value (Echinochloa crus-galli) was 0% and the “inhibition (INH)” value (Eclipta prostrata [15]) was 95%. The “inhibition (INH)” value (Brassica juncea [16]) was 75%, the “inhibition (INH)” value (Abutilon theophrasti [17]) was 100% and the Ki [18] was 1420 nM. The “inhibition (INH)” value (Abutilon theophrasti [19]) was 100%, the “inhibition (INH)” value (Brassica juncea [20]) was 70% and the “inhibition (INH)” value (Polygonum humifusum [21]) was 70%. The “inhibition (INH)” value (Amaranthus retroflexus [22]) was 60%.
For `CC(C)OC(=O)CSc1nc2cc(-n3nc(C(C)(C)C)oc3=O)c(F)cc2s1`, the “inhibition (INH)” value (Cyperus iria [1]) was 50%, the “inhibition (INH)” value (Eclipta prostrata [2]) was 0% and the “inhibition (INH)” value (Brassica juncea [3]) was 40%. The “inhibition (INH)” value (Amaranthus retroflexus [4]) was 90%, the “inhibition (INH)” value (Cyperus iria [5]) was 60% and the “inhibition (INH)” value (Polygonum humifusum [6]) was 40%. The “inhibition (INH)” value (Rumex acetosa [7]) was 60%, the “inhibition (INH)” value (Rumex acetosa [8]) was 50% and the “inhibition (INH)” value (Abutilon theophrasti [9]) was 0%. For the same compound, the “inhibition (INH)” value (Rumex acetosa [10]) was 70%, the “inhibition (INH)” value (Poa annua) was 0% and the “inhibition (INH)” value (Eclipta prostrata [11]) was 0%. For the same compound, the “inhibition (INH)” value (Digitaria sanguinalis) was 0%, the “inhibition (INH)” value (Amaranthus retroflexus [12]) was 0% and the “inhibition (INH)” value (Cyperus iria [13]) was 50%. The “inhibition (INH)” value (Polygonum humifusum [14]) was 40%, the “inhibition (INH)” value (Echinochloa crus-galli) was 0% and the “inhibition (INH)” value (Eclipta prostrata [15]) was 70%. For the same compound, the “inhibition (INH)” value (Brassica juncea [16]) was 40%, the “inhibition (INH)” value (Abutilon theophrasti [17]) was 0% and the Ki [18] was 1170 nM. The “inhibition (INH)” value (Abutilon theophrasti [19]) was 0%, the “inhibition (INH)” value (Brassica juncea [20]) was 50% and the “inhibition (INH)” value (Polygonum humifusum [21]) was 60%. The “inhibition (INH)” value (Amaranthus retroflexus [22]) was 85%.
For `CCCOC(=O)CSc1nc2cc(-n3nc(C(C)(C)C)oc3=O)c(F)cc2s1`, the “inhibition (INH)” value (Cyperus iria [1]) was 40%, the “inhibition (INH)” value (Eclipta prostrata [2]) was 40% and the “inhibition (INH)” value (Brassica juncea [3]) was 50%. The “inhibition (INH)” value (Amaranthus retroflexus [4]) was 100%, the “inhibition (INH)” value (Cyperus iria [5]) was 60% and the “inhibition (INH)” value (Polygonum humifusum [6]) was 70%. For the same compound, the “inhibition (INH)” value (Rumex acetosa [7]) was 60%, the “inhibition (INH)” value (Rumex acetosa [8]) was 50% and the “inhibition (INH)” value (Abutilon theophrasti [9]) was 0%. The “inhibition (INH)” value (Rumex acetosa [10]) was 70%, the “inhibition (INH)” value (Poa annua) was 0% and the “inhibition (INH)” value (Eclipta prostrata [11]) was 0%. The “inhibition (INH)” value (Digitaria sanguinalis) was 0%, the “inhibition (INH)” value (Amaranthus retroflexus [12]) was 0% and the “inhibition (INH)” value (Cyperus iria [13]) was 40%. For the same compound, the “inhibition (INH)” value (Polygonum humifusum [14]) was 60%, the “inhibition (INH)” value (Echinochloa crus-galli) was 0% and the “inhibition (INH)” value (Eclipta prostrata [15]) was 90%. The “inhibition (INH)” value (Brassica juncea [16]) was 50%, the “inhibition (INH)” value (Abutilon theophrasti [17]) was 0% and the Ki [18] was 700 nM. The “inhibition (INH)” value (Abutilon theophrasti [19]) was 0%, the “inhibition (INH)” value (Brassica juncea [20]) was 50% and the “inhibition (INH)” value (Polygonum humifusum [21]) was 80%. The “inhibition (INH)” value (Amaranthus retroflexus [22]) was 60%.
`CCOC(=O)CSc1nc2cc(-n3nc(C(C)(C)C)oc3=O)c(Br)cc2s1` was tested, and the “inhibition (INH)” value (Amaranthus retroflexus [4]) was 75%, the “inhibition (INH)” value (Poa annua) was 0% and the “inhibition (INH)” value (Digitaria sanguinalis) was 0%. The “inhibition (INH)” value (Echinochloa crus-galli) was 0%, the “inhibition (INH)” value (Eclipta prostrata [15]) was 0% and the “inhibition (INH)” value (Brassica juncea [16]) was 0%. The Ki [18] was 6960 nM.
With `CCOC(=O)C(C)Sc1nc2cc(-n3nc(C(C)(C)C)oc3=O)c(Br)cc2s1` (stereo not given) the “inhibition (INH)” value (Amaranthus retroflexus [4]) was 70%, the “inhibition (INH)” value (Poa annua) was 0% and the “inhibition (INH)” value (Digitaria sanguinalis) was 0%. The “inhibition (INH)” value (Echinochloa crus-galli) was 0%, the “inhibition (INH)” value (Eclipta prostrata [15]) was 60% and the “inhibition (INH)” value (Brassica juncea [16]) was 0%. The Ki [18] was 8130 nM.
For `CCOC(=O)CCSc1nc2cc(-n3nc(C(C)(C)C)oc3=O)c(Br)cc2s1`, the “inhibition (INH)” value (Amaranthus retroflexus [4]) was 0%, the “inhibition (INH)” value (Poa annua) was 0% and the “inhibition (INH)” value (Digitaria sanguinalis) was 0%. The “inhibition (INH)” value (Echinochloa crus-galli) was 0%, the “inhibition (INH)” value (Eclipta prostrata [15]) was 30% and the “inhibition (INH)” value (Brassica juncea [16]) was 0%. The Ki [18] was 1690 nM.
`CCCOC(=O)CSc1nc2cc(-n3nc(C(C)(C)C)oc3=O)c(Br)cc2s1` was tested, and the “inhibition (INH)” value (Amaranthus retroflexus [4]) was 50%, the “inhibition (INH)” value (Poa annua) was 0% and the “inhibition (INH)” value (Digitaria sanguinalis) was 0%. For the same compound, the “inhibition (INH)” value (Echinochloa crus-galli) was 0%, the “inhibition (INH)” value (Eclipta prostrata [15]) was 30% and the “inhibition (INH)” value (Brassica juncea [16]) was 0%. The Ki [18] was 3100 nM.
`CC(C)OC(=O)CSc1nc2cc(-n3nc(C(C)(C)C)oc3=O)c(Br)cc2s1` was tested, and the “inhibition (INH)” value (Amaranthus retroflexus [4]) was 75%, the “inhibition (INH)” value (Poa annua) was 0% and the “inhibition (INH)” value (Digitaria sanguinalis) was 0%. For the same compound, the “inhibition (INH)” value (Echinochloa crus-galli) was 0%, the “inhibition (INH)” value (Eclipta prostrata [15]) was 0% and the “inhibition (INH)” value (Brassica juncea [16]) was 0%. For the same compound, the Ki [18] was 5970 nM.
